Source: PubChem BioAssay
The list is not random: actives were taken first. Their share in the collection is about 3.7%.
procasp7 counter = activates human procaspase-7, counter-screen for procaspase-3 activators. P55210. activation, % at 8.5 µM. AID 463210. 330,000 tested, 0.093% active. recombinant procaspase-7, Ac-DEVD-pNA absorbance 405 nm; D23A/D198A/D206A triple mutant, cannot self-cleave; scale: DMSO 0, 5 µM enzyme 100;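 active means percent activation above the screen-wide mean plus 3 SD, cut at about 25% in these data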
Target sequence (P55210 whole entry D23A/D198A/D206A): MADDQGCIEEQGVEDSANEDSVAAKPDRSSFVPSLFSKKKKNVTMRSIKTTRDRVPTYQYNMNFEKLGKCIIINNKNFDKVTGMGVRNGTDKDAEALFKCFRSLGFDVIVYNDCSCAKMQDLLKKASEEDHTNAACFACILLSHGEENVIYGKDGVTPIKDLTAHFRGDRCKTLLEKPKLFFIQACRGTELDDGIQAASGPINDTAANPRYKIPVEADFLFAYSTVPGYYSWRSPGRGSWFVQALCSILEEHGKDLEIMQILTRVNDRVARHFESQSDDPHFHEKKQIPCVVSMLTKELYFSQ
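Assay system: Uncleavable procaspase-7 mutant enzyme / Input: 2 µM procaspase-7 mutant as dispensed / Dosing: single nominal 8.5 µM compound dose, 0.8% DMSO final / Timing: 1 h enzyme–compound preincubation and 2 h substrate reaction, both 25 °C / Detection: p-Nitroaniline absorbance at 405 nm, read at 0 and 120 min / Replication: singlicate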
aDG glyco act = increases alpha dystroglycan glycosylation; Pro5-aDG cells, alpha-DG glycosylation AlphaScreen (IIH6); 0% Pro5, 100% B10-LARGE cell signal; activation, % at 10 µM; 360,000 tested, 0.22% active;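 active means activation of at least 8% versus controls, or a plate z-score of at least 8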;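 further: Pro5 are CHO cells carrying HIG-tagged alpha-DG that lacks glycosylation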
procasp3 activ = activates human procaspase-3. recombinant procaspase-3 D3A, Ac-DEVD-pNA absorbance 405 nm. activation, % at 8.5 µM. 330,000 tested, 0.11% active;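 active means activation above the mean of all tested compounds plus 3 SD, cut at about 21% in these data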;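 further: 0% = DMSO alone and 100% = DMSO wells spiked with extra 5 µM PC-3 D3A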
Target sequence (P42574 whole entry D9A/D28A/D175A): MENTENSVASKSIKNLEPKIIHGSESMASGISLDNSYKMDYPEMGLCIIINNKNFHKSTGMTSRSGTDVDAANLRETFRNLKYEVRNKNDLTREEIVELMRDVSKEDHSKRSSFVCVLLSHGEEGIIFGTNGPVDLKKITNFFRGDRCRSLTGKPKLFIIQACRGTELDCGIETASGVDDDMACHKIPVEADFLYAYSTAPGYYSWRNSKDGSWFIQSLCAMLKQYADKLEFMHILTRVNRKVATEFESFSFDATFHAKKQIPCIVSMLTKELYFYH
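Test system: Procaspase-3 D3A mutant; medium: Zinc-free HEPES/NaCl buffer with 0.01% Triton X-100 at pH 7.4; reagent: DEVD-pNA substrate; doses: one concentration, 8.5 µM nominal, 0.8% DMSO; times: 1 h preincubation plus 2 h reaction at 25 °C; signal: Epi-absorbance at 405 nm of released p-nitroaniline, 0 and 120 min; replicates: singlicate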
MPTP block = permeability transition pore inhibition | isolated mouse mitochondria, Ca2+ swelling absorbance, 30 min | 360,000 tested, 1.4% active | AID 602449 | inhibition, % at 10 µM;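 active means inhibition of 50% or more, scaled per plate between neutral and stimulator controls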;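 further: 0% = DMSO wells given calcium and 100% = 1 mM EGTA wells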
GRIN3A LBD mod = NR3A (human) ligand-binding domain modulation. NR3A LBD differential scanning fluorimetry, Tm shift; 0% = protein alone, 100% = glycine-bound protein. Tm shift relative to glycine control, % at 25 µM. 340,000 tested, 2.5% active. AID 1259313;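 active means melting temperature shift of at least 10% of the positive control shift, at one fixed dose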
MPTP counter = membrane potential counter-screen of mitochondrial pore inhibitors | shares compounds with MPTP block | isolated mitochondria, Rhodamine 123 fluorescence | inhibition, % at 10 µM | 5,000 tested, 78% active; in the data active means inhibition above about 22%;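 further: 0% = DMSO vehicle and 100% = positive control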
* hit, by the source's call; / = no result given.

SMILES | procasp7 counter | aDG glyco act | procasp3 activ | MPTP block | GRIN3A LBD mod | MPTP counter
Cc1cc(C)nc(SCC(=O)Nc2ccnc3ccccc23)n1 | 2 | 7 | -3 | 97* | -5 | 98*
COc1cc(/C=N/NC(=O)c2nnn(-c3nonc3N)c2C(C)C)ccc1OCc1ccc(F)cc1 | 5 | 3 | 1 | 62* | 31* | 56*
COc1ccc(NS(=O)(=O)c2ccc3oc(SCc4ccc(F)cc4)nc3c2)cc1 | -6 | 3 | 1 | 60* | 13* | 50*
O=C(Nc1ccc(Br)cc1)c1cccc(S(=O)(=O)Nc2cnc3ccccc3c2)c1 | 2 | 0 | 4 | 108* | 41* | 74*
CC(C)(C)OC(=O)C[C@@H]1C/C=C\C[C@H](CC(=O)N(CCO)Cc2ccccc2)C(=O)N[C@@H](Cc2c[nH]c3ccccc23)COC1=O | 3 | 0 | -4 | 0 | -3 | /
OC[C@@H]1CN(Cc2ccccc2)C[C@H](n2ccc3c(N4CCCC4)ncnc32)O1 | / | 0 | / | -3 | / | /
Cc1ccc(NC(=O)c2ccccc2NS(=O)(=O)c2ccc(Cl)s2)cc1 | -5 | 1 | 2 | 68* | 26* | 76*
COc1ccc(NC(=O)C2(C)CCN2Cc2csc3ccccc23)cc1OC (configuration not stated) | / | 0 | / | 0 | / | /
Cc1cc(C)c(O)c(CN(C)Cc2cc(Cl)cc(Cl)c2O)c1 | / | 0 | / | 94* | -3 | 87*
COc1cccc(-c2cnc3c(NC(C)=O)cc(-c4cccc(C(=O)NCCN(C)C)c4)cn23)c1 | / | 2 | / | 0 | / | /
O=C(N/N=C/c1cccc(Oc2ccccc2)c1)c1ccncc1 | 6 | 1 | -2 | -1 | 6 | /
Cc1oc(-c2ccc(Cl)cc2)cc1C(=O)NC1CCN(Cc2ccccc2)CC1 | -2 | 0 | -3 | 0 | 0 | /
Fc1cc(Br)ccc1NC(=S)Nc1ccccc1 | -5 | 0 | -7 | 92* | -1 | 93*
COc1ccc(CCN2CCC(Nc3nc4ccccc4n3Cc3ccc(F)cc3)CC2)cc1 | -2 | 0 | 5 | 83* | 1 | -14
CN(C)c1ccc(NC(=O)Nc2cccc(Cl)c2)cc1 | -20 | 0 | -11 | 74* | 22* | 72*
CCOc1ccc(NC(=O)CN(C)C(=O)c2cn(-c3ccc(C)cc3)nc2-c2cccc(OC)c2)cc1OCC | / | -1 | / | 0 | 3 | /
CC(Sc1nnc(-c2ccccc2F)n1C)C(=O)NC1CCCCC1 (configuration not stated) | -17 | 0 | 5 | 1 | 0 | /
CCSc1nsc(NC(=O)Nc2ccc(F)cc2F)n1 | 1 | 0 | -16 | 72* | 0 | 91*
CCOc1ccc(S(=O)(=O)N2CCOCC2)cc1NC(=O)CSCC(=O)Nc1ccc(OC)cc1 | / | 0 | / | 0 | 0 | /
CN(Cc1ccccc1N1CCCC1)C(=O)c1cc2cc(Cl)ccc2o1 | -9 | 0 | 3 | 0 | 0 | /
Cc1cccc(N2N=C(C(=O)N3Cc4ccccc4CC3C(N)=O)CCC2=O)c1 (configuration not stated) | 1 | 0 | 11 | -1 | 2 | /
CCc1ccc([C@@H]2CC=C(C(=O)O)[C@H](c3ccc(F)cc3)N2S(=O)(=O)c2ccc(C)cc2)cc1 | -1 | 0 | 9 | 1 | 0 | /
COc1cccc(NC(=O)COC(=O)CCCc2c[nH]c3ccccc23)c1 | 7 | 0 | -3 | -3 | 4 | /
COc1ccc(CCNC(=O)c2cc(-c3ccc(C)c(C)c3O)n[nH]2)cc1OC | 10 | 0 | 1 | 8 | -3 | /
CCCCCCOc1ccc(/C(C)=N/NC2=NCCN2)cc1[N+](=O)[O-] | 15 | -1 | -3 | -1 | -2 | /
SMILES | procasp7 counter | aDG glyco act | procasp3 activ | MPTP block | GRIN3A LBD mod | MPTP counter
CCCCCc1c(-c2ccccc2OC)ncn1CCc1ccccc1OC | / | 0 | / | 81* | / | 113*
OC(C1=CC(=Cc2ccncc2)c2ccccc21)c1ccncc1 (configuration not stated) | / | 1 | / | 3 | 4 | /
CCN1/C(=C/c2ccc3cccc(C)c3[n+]2CC)Sc2ccccc21 | -6 | 2 | -10 | 101* | -1 | 89*
O=C(NC1CCCC1)c1sc(=S)n2c1[nH]c(=O)c1ccccc12 | -4 | 0 | 2 | 87* | -9 | 97*
COc1cc(NC(=O)N[C@@H](Cc2c[nH]c3ccccc23)C(=O)O)c(C(=O)O)cc1OC | / | 0 | / | 0 | 0 | /
Cc1ccc(NC(=O)CCC(=O)N/N=C/c2ccc(O)cc2O)cc1 | 2 | 0 | 2 | 0 | 4 | /
CC(=C/c1ccccc1)/C=N/NC(=O)CSc1nc(C)cc(C)n1 | 3 | 1 | 2 | 62* | -4 | 33*
CCSc1nsc(NC(=O)Nc2ccccc2Cl)n1 | / | 0 | / | 63* | 5 | 90*
O=C1Nc2cc(C(=O)NCCN3CCCCCC3)ccc2S/C1=C\c1ccccc1 | -12 | 0 | -4 | 76* | -7 | -17
COc1ccc(C(=O)NC2CC(C)(C)Cc3occc32)cc1 (configuration not stated) | -7 | 0 | -6 | 1 | -10 | /
CCOC(=O)c1sc(NC(=O)c2ccc(Br)o2)cc1C | 1 | 0 | 2 | 0 | 1 | /
CC1(C(=O)Nc2ccc3c(c2)OCCO3)CCC(=O)N1C1CCN(Cc2ccccc2)CC1 (configuration not stated) | / | 0 | / | -2 | / | /
O=C(Nc1nc(-c2cc3ccccc3o2)cs1)c1ccc(S(=O)(=O)N2CCCC2)cc1 | -33 | 5 | -2 | 63* | -2 | 82*
COC(=O)COc1ccc(-c2nccc(-c3ccc(Br)cc3)n2)cc1 | 8 | 0 | 13 | 0 | -15 | /
CCCCCC[n+]1ccccc1/C=C/c1ccc(N(C)C)cc1 | / | 1 | / | 58* | / | 103*
Oc1nc(Nc2ccc(Cl)cc2Cl)sc1/C=C1\C=Nc2ccccc21 | 13 | 0 | -2 | 96* | 23* | 58*
CCC(C)CNC(=O)c1[nH]c(C(F)(F)F)nc1-c1ccccc1 (configuration not stated) | / | 0 | / | 0 | / | /
Cc1ccccc1NC(=O)c1sc(NC(=O)COc2ccccc2)c(C#N)c1C | -8 | 0 | 1 | 54* | 2 | 75*
CC1CN(S(=O)(=O)c2ccc(NC(=O)c3cc(-c4ccccc4O)n[nH]3)cc2)CC(C)O1 (configuration not stated) | 4 | 1 | 7 | 79* | 36* | 72*
CC(C)c1ccc(S(=O)(=O)c2n[nH]n3c2nc(=O)c2ccccc23)cc1 | 10 | 0 | 7 | 58* | -10 | 60*
O=C(Nc1ccc(OCC(F)(F)C(F)F)cc1)c1ccncc1 | 8 | 2 | -4 | 2 | -1 | /
Cc1ccc2nc3n(c(=O)c2c1)-c1cc2ccccc2cc1C(=O)NC3Cc1ccccc1 (configuration not stated) | / | 0 | / | 0 | / | /
